This is an account of results in ChEMBL document CHEMBL1133624, “Benzothiadiazine dioxide dibenzyl derivatives as potent human cytomegalovirus inhibitors: synthesis and comparative molecular field analysis” (J Med Chem, 2000).

One experiment concerns MRC5. As to the kind of experiment: Concentration required to reduce MRC-5 cell growth by 50%. The experiment is classed as functional. Conditions: Homo sapiens. In outline:
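MRC-5 fibroblasts seeded at 5 × 10³ cells/well, left to proliferate 24 h, then exposed to different concentrations of test compound (duplicate). After 3 days at 37 °C in 5% CO₂, cell number counted with a Coulter counter.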

A further experiment has as its system Human betaherpesvirus 5. The experiment is described as follows: Concentration required to reduce viral plaque formation by Human Cytomegalovirus (HCMV) (strain AD-169) in MRC-5 cells. In kind it is functional, organism-based. Conditions: Human betaherpesvirus 5, MRC5.

With `O=S1(=O)N=C(OCc2ccccc2)c2ccccc2N1Cc1ccccc1`, the CC50 in the experiment on MRC5 was greater than 66 µM. In the experiment on Human betaherpesvirus 5, this compound gave a 50% inhibitory concentration (IC50) of 7.9 µM.
For `O=C1c2ccccc2N(Cc2cccc(Cl)c2)S(=O)(=O)N1Cc1ccccc1`, in that order: greater than 60 µM and 3.6 µM.
In the same order, the values of `O=C1c2ccccc2N(Cc2ccccc2Cl)S(=O)(=O)N1Cc1ccccc1` are greater than 60 µM and 4.8 µM.
In the same order, the values of `O=C1c2ccccc2N(Cc2ccc(Cl)cc2)S(=O)(=O)N1Cc1ccc(Cl)cc1` are greater than 56 µM and 3.3 µM.
With `O=C1c2ccccc2N(Cc2ccccc2)S(=O)(=O)N1Cc1ccccc1`, the CC50 with MRC5 is greater than 66 µM. For the same compound, the IC50 in the experiment with Human betaherpesvirus 5 turned out to be 5.3 µM.
For `O=C1c2ccccc2N(Cc2ccccc2)S(=O)(=O)N1Cc1ccc(Cl)cc1`, in that order: greater than 60 µM and 6 µM.
For `O=C(CN1c2ccccc2C(=O)N(Cc2ccccc2)S1(=O)=O)c1ccccc1`, in that order: greater than 61 µM and 24.6 µM.
For `O=C1c2ccccc2N(Cc2ccc(C(F)(F)F)cc2)S(=O)(=O)N1Cc1ccccc1`, in that order: greater than 56 µM and 3.3 µM.
`COc1ccc(CN2C(=O)c3ccccc3N(Cc3ccc(OC)cc3)S2(=O)=O)cc1` returned a CC50 in the experiment on MRC5 greater than 57 µM. This compound displayed a half-inhibitory concentration (IC50) with Human betaherpesvirus 5 of 57 µM.
Turning to `COc1ccc(C(=O)CN2c3ccccc3C(=O)N(Cc3ccccc3)S2(=O)=O)cc1`, in the experiment with MRC5, the 50% cytotoxic concentration (CC50) was greater than 57 µM. The midpoint of inhibition with Human betaherpesvirus 5, the IC50, lay at 3.2 µM.
In the same order, the values of `O=C1c2ccccc2N(Cc2ccc(-c3ccccc3)cc2)S(=O)(=O)N1Cc1ccc(-c2ccccc2)cc1` are greater than 47 µM and 47 µM.
For `N#Cc1ccc(CN2c3ccccc3C(=O)N(Cc3ccccc3)S2(=O)=O)cc1`, in that order: greater than 62 µM and 8 µM.
In the same order, the values of `Cc1ccc(CN2c3ccccc3C(OCc3ccccc3)=NS2(=O)=O)cc1` are greater than 63 µM and 10 µM.
As to `COc1ccc(CN2c3ccccc3C(OCc3ccccc3)=NS2(=O)=O)cc1`, in the experiment on MRC5, the half-maximal cytotoxic concentration (CC50) was greater than 61 µM. The compound also registered an IC50 with Human betaherpesvirus 5 of 61 µM.
Turning to `O=[N+]([O-])c1ccc(COC2=NS(=O)(=O)N(Cc3ccc([N+](=O)[O-])cc3)c3ccccc32)cc1`, in the experiment with MRC5, the CC50 is greater than 53 µM. Besides, in the experiment with Human betaherpesvirus 5, the midpoint of inhibition, the IC50, lay at 53 µM.
For `COc1ccc(CN2c3ccccc3C(=O)N(Cc3ccccc3)S2(=O)=O)cc1`, in that order: greater than 61 µM and 7 µM.
For `CC(C)CN1c2ccccc2C(=O)N(Cc2ccccc2)S1(=O)=O`, the CC50 with MRC5 came out at 72 µM. The same compound displayed an IC50 in the experiment on Human betaherpesvirus 5 of 14.5 µM.
The compound `O=C1c2ccccc2N(CCc2ccccc2)S(=O)(=O)N1Cc1ccccc1` yielded a CC50 with MRC5 greater than 64 µM. For the same compound, the midpoint of inhibition in the experiment on Human betaherpesvirus 5, the IC50, lay at 7.6 µM.
In the same order, the values of `C#CCCN1c2ccccc2C(=O)N(Cc2ccccc2)S1(=O)=O` are 77 µM and 76.6 µM.
For `Cc1ccc(C(=O)CN2c3ccccc3C(=O)N(Cc3ccccc3)S2(=O)=O)cc1`, in that order: greater than 59 µM and 2.8 µM.
In the same order, the values of `O=S1(=O)N=C(OCc2ccc(Cl)c(Cl)c2)c2ccccc2N1Cc1ccc(Cl)c(Cl)c1` are greater than 48 µM and 48 µM.
For `O=C1c2ccccc2N(Cc2ccc(Cl)c(Cl)c2)S(=O)(=O)N1Cc1ccccc1`, in the experiment on MRC5, the CC50 was greater than 56 µM. The compound further gave a 50% inhibitory concentration (IC50) in the experiment on Human betaherpesvirus 5 of 4 µM.
For `O=C1c2ccccc2N(CC2CCCCC2)S(=O)(=O)N1Cc1ccccc1`, in that order: greater than 65 µM and 15.6 µM.
Turning to `Cc1ccc(CN2c3ccccc3C(=O)N(Cc3ccccc3)S2(=O)=O)cc1`, the half-maximal cytotoxic concentration (CC50) with MRC5 is greater than 63 µM. Moreover, the half-inhibitory concentration (IC50) with Human betaherpesvirus 5 worked out at 2.5 µM.
For `O=C1c2ccccc2N(Cc2ccc([N+](=O)[O-])cc2)S(=O)(=O)N1Cc1ccc([N+](=O)[O-])cc1`, in that order: greater than 53 µM and 53 µM.
For `O=S1(=O)N=C(OCc2ccccc2)c2ccccc2N1Cc1ccc(Cl)c(Cl)c1`, in that order: greater than 56 µM and 26 µM.
In the same order, the values of `O=C1c2ccccc2N(Cc2ccc(C(F)(F)F)cc2)S(=O)(=O)N1Cc1ccc(C(F)(F)F)cc1` are greater than 48 µM and 15 µM.
Consider `O=C1c2ccccc2N(Cc2ccc(Cl)cc2)S(=O)(=O)N1Cc1ccccc1`, for which, in the experiment on MRC5, the CC50 was greater than 60 µM. This compound also registered an IC50 in the experiment with Human betaherpesvirus 5 of 3.6 µM.
In the same order, the values of `O=C1c2ccccc2N(Cc2cccc3ccccc23)S(=O)(=O)N1Cc1ccccc1` are greater than 58 µM and 11.6 µM.
For `O=S1(=O)N=C(OCc2ccc(-c3ccccc3)cc2)c2ccccc2N1Cc1ccc(-c2ccccc2)cc1`, in that order: greater than 47 µM and 47 µM.
For `O=C1c2ccccc2N(Cc2ccc(Cl)c(Cl)c2)S(=O)(=O)N1Cc1ccc(Cl)c(Cl)c1`, in that order: greater than 48 µM and 15 µM.
Compound `O=C1c2ccccc2N(CCCc2ccccc2)S(=O)(=O)N1Cc1ccccc1` yielded a CC50 in the experiment with MRC5 greater than 57 µM. In the experiment with Human betaherpesvirus 5, the concentration for half-maximal inhibition (IC50) amounted to 18.4 µM.
In the same order, the values of `COc1ccc(CCN2c3ccccc3C(=O)N(Cc3ccccc3)S2(=O)=O)cc1` are greater than 59 µM and 4 µM.
In the same order, the values of `O=C1c2ccccc2N(Cc2ccccc2Cl)S(=O)(=O)N1Cc1ccccc1Cl` are greater than 56 µM and 33 µM.
For `O=C1c2ccccc2N(Cc2ccccc2)S(=O)(=O)N1Cc1ccccc1Cl`, in that order: greater than 60 µM and 12 µM.
For `O=S1(=O)N=C(OCc2ccc(C(F)(F)F)cc2)c2ccccc2N1Cc1ccc(C(F)(F)F)cc1`, the 50% cytotoxic concentration (CC50) in the experiment with MRC5 is greater than 48 µM. In the experiment with Human betaherpesvirus 5, this compound came in with an IC50 of 23 µM.
For `O=C1c2ccccc2N(Cc2cccnc2)S(=O)(=O)N1Cc1ccccc1`, in that order: 66 µM and 13.1 µM.
In the same order, the values of `O=C1c2ccccc2N(Cc2ccccc2-c2ccccc2)S(=O)(=O)N1Cc1ccccc1` are greater than 55 µM and 44 µM.
In the same order, the values of `N#Cc1ccc(CN2c3ccccc3C(OCc3ccccc3)=NS2(=O)=O)cc1` are greater than 62 µM and 29 µM.
In the experiment on MRC5, `O=C1c2ccccc2N(Cc2ccc([N+](=O)[O-])cc2)S(=O)(=O)N1Cc1ccccc1` registered a half-maximal cytotoxic concentration (CC50) greater than 59 µM. Moreover, 8 µM corresponded to half-maximal inhibition in the experiment with Human betaherpesvirus 5 (IC50).
In the same order, the values of `Nc1nc2c(ncn2COC(CO)CO)c(=O)[nH]1` [GANCICLOVIR] are greater than 98 µM and 5.9 µM.
